# Source: PubChem (several laboratories)
# Rows were chosen to be rich in hits. Some 8.8% of all compounds tested hit in one or more screens of this group.
# RORa activator – RORA (human) activation | P35398 | CHO-K1 Gal4-RORA LBD luciferase reporter, luminescence; percent increase over mock-subtracted basal signal | activation, % at 10 µM | 65,000 tested, 1.5% active;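 active = activation above the mean of all tested compounds plus 3 SD, cut at about 49% in these data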;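 also: 0% = DMSO-treated RORA cells and 100% = added signal equal to DMSO minus mock-transfected cells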
# S1P1 ag pot – activates or potentiates agonism at human S1P1 receptor | S1P1 CRE-bla cells, forskolin, beta-lactamase FRET, potentiator mode; S1P1 agonist co-added at EC20, 2 nM; 100% = saturating reference agonist, 0% = basal | 56,000 tested, 0.57% active | activation, % at 9.5 µM;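 active = activation above a cutoff set at the mean activation of all tested compounds plus 3 SD, cut at about 54% in these data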;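 also: forskolin at 4 µM as EC80 and the EC20 agonist is SEW2871; 100% = SEW2871 at its EC100 plus forskolin at EC80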
# S1P3 agonist – agonists of human S1P3 receptor | Q99500 | activation, % at 4.5 µM | S1P3 NFAT-BLA reporter cells, agonism, FRET ratio; relative to 1 µM S1P, basal subtracted | 60,000 tested, 0.1% active | AID 373;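 active = activation above the screen-wide mean plus 3 SD, cut at about 4.5% in these data, passing the limit was not always enough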
# Target sequence (Q99500 whole entry, looked up): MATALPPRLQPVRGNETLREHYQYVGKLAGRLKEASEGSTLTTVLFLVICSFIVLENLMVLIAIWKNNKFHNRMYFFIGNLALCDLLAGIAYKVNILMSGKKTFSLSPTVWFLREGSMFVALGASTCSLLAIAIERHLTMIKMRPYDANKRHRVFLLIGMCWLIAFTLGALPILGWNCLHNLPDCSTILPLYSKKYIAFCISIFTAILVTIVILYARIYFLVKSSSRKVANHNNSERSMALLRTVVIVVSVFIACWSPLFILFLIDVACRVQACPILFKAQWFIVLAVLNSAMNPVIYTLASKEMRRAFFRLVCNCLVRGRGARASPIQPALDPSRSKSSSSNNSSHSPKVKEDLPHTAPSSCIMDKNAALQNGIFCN
#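 Material: Human S1P3 NFAT-BLA reporter CHO cells | Incubation: Overnight plating, 4 h compound 37 °C, 2 h substrate RT | Signal: FRET β-lactamase substrate fluorescence, excitation 405 nm, 460/535 nm emission ratio, background-subtracted | Compound: 4.5 µM final, single dose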
# M1 ag – agonists of M1 muscarinic receptor; CHO-M1 cells, Fluo-4 calcium fluorescence, agonist mode; active compounds read high; B-score at 10 µM; 64,000 tested, 3% active;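 active = fluorescence rise, raw or as B-score row- and column-corrected plate score, outside the 99.7% band of its plate's samples, either direction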
# M1 antag – blocks the rat M1 muscarinic receptor response to acetylcholine. P08482. CHO-M1 cells, Fluo-4 calcium, ACh EC80 antagonist mode; active compounds read low. B-score at 10 µM. 64,000 tested, 3.4% active. AID 628;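 active = calcium fluorescence response, raw or row-and-column corrected B-score, differing from the plate sample mean either way at a set confidence level, mostly lower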
# SF-1 act – activates the human nuclear receptor SF-1; 65,000 tested, 1.9% active; Q13285; AID 522; CHO-K1 Gal4-SF-1 LBD luciferase reporter; % increase over DMSO SF-1-specific signal; activation, % at 10 µM;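 active = activation above the mean activation of all tested compounds plus 3 SD, cut at about 50% in these data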
#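 Assay system – CHO-K1 cells with Gal4–hSF-1 LBD chimera plus Gal4-driven luciferase · Quantity – 4,000 cells per well · Times – compound added 1 h post-seeding, 20 h exposure at 37 °C, 5% CO2 · Measured by – luciferase light emission · Benchmarks – DMSO and mock-transfected background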
# M1 antag conf – M1 muscarinic receptor (rat) antagonism, confirmed; shares compounds with M1 antag; CHO-M1 cells, Fluo-4 calcium, ACh EC80 antagonism; active compounds read low; calcium response (max-min fluorescence) at 10 µM; 1,700 tested, 43% active; AID 677;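 active = calcium response below the same-plate mean of wells given acetylcholine alone at its 80%-effect dose, minus 3 SD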;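 also: raw fluorescence intensity difference in arbitrary instrument units and not normalized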
# mGluR4 antag – acts on human mGluR4 in M1 antagonist selectivity test | shares compounds with M1 antag | CHO-mGluR4 calcium flux, Fluo-4 fluorescence, glutamate EC80; active compounds read low | fluorescence response (max-min) at 10 µM | 1,700 tested, 0.9% active | AID 678;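 active = fluorescence response below the plate's average for near-maximal glutamate wells, less 3 SD of those wells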;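 also: raw unnormalized fluorescence span taken in the window right after glutamate addition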
# * hit, by the source's call; · = no result given.
SMILES,RORa activator,S1P1 ag pot,S1P3 agonist,M1 ag,M1 antag,SF-1 act,M1 antag conf,mGluR4 antag
CC1(C)Nc2ccccc2N(CC(=O)N2CCCCC2)C1=O,9.4,-14.7,-1.2,-0.064,-1.26*,15.1,687,237
CCCCn1c(CN2CCN(C)CC2)nc2ccccc21,4.1,-6.7,-1.1,0.496,-3.98*,-13.4,324*,235
CC(=O)c1c(C)cc(C)c(CSc2nc(C)cc(=O)[nH]2)c1C,-10.8,-11.5,-0.1,-0.196,0.00524,-7.5,·,·
CCc1cc2c(=O)c(-c3cnn(-c4ccccc4)c3)coc2c(CN2CCOCC2)c1O,-15.8,-3.1,0.1,0.748,-4.19*,-9.0,528,193
COC(=O)N(C)CCCC1(C)C(=O)N(C)c2ccc(O)cc21 (stereo not given),3.2,6.7,-0.9,-0.0943,-4.82*,1.8,667,260
CC(C)COc1ccc(C(=O)CCN2CCCCC2)cc1,-4.9,-0.7,-0.4,-0.207,-6.98*,-13.9,278*,199
C=CCOC(=O)Nc1ccc(Cl)cc1NC(=O)OCC=C,19.6,-1.2,-1.0,2.09,-3.79*,1.2,674,272
Cc1ccc(N2CCN(CCc3nc4cc(NS(C)(=O)=O)ccc4n3C)CC2)cc1,-2.1,9.8,-0.6,1.7,-3.75*,-0.6,503*,234
CCc1ccccc1N(C(=O)CCC(=O)Nc1cc(C)on1)C(C(=O)NC1CCCC1)c1ccco1 (stereo not given),-9.6,-6.5,-0.4,0.506,0.448,11.1,·,·
CCCCC(c1nnnn1Cc1ccco1)N1CCN(c2nc3ccccc3s2)CC1 (stereo not given),-3.5,26.0,-1.6,-0.613,-3.31*,-5.8,587,227
COCc1cc(C)nc(SCC(=O)Nc2cccc3cccnc23)c1C#N,12.9,-17.5,0.6,0.424,-3.9*,7.0,643,215
CC(=O)N1CCc2cc(Br)cc(S(=O)(=O)NCC3CCCO3)c21 (stereo not given),0.1,0.9,-1.2,-0.407,1.04,-9.4,·,·
COc1ccc(S(=O)(=O)N2CCC(O)(c3ccc(Cl)cc3)CC2)cc1,-11.1,38.3,-0.8,0.175,-3.8*,6.4,379*,243
Cc1cc(C)cc(OCC(=O)Nc2ccc(N3CCCC3)cc2)c1,-6.9,-8.9,-1.3,-0.369,-7.62*,-8.5,155*,243
CN1/C(=C\C(=O)c2ccco2)c2ccccc2CC1(C)C,14.3,-9.3,-0.6,-0.136,-2.92*,-11.8,641,244
CC(C)c1nc(SCc2c(F)cccc2Cl)c2c(=O)n(C)c(=O)n(C)c2n1,-7.7,-6.5,0.7,2.31,-2.14,-12.4,·,·
O=C(Nc1ccc(S(=O)(=O)Nc2nccs2)cc1)C1CCCCC1,-3.8,-10.2,-0.9,0.723,-13.3*,6.8,682,209
CSc1nc2ccccc2n1C(=O)NC1CCCCC1,-4.5,-22.1,-1.2,-0.0192,-4.33*,9.0,581,200
O=C(CSc1nnnn1-c1ccc2c(c1)OCCO2)N1CCc2ccccc21,8.0,2.7,-0.2,-0.936,0.579,10.8,·,·
c1ccc(-c2nnc(N3CCN(c4ccccn4)CC3)c3ccccc23)cc1,5.5,16.2,-0.4,1.41,-4.83*,-10.7,358*,171*
Cc1ccc(C(=O)C(C)OC(=O)C2CC(=O)N(C3CCCCC3)C2)cc1 (stereo not given),-14.6,-8.6,-0.2,-0.928,-1.26,-4.2,·,·
CS(=O)(=O)N(CC(=O)N1CCN(c2ccccc2)CC1)c1cccc(Br)c1,-1.0,·,·,-0.16,0.472,-1.5,·,·
COc1ccc(C2C(C(=O)Nc3ccccc3)=C(C)Nc3nc(CCCO)nn32)cc1 (stereo not given),2.7,1.8,-1.1,0.15,-0.035,-0.7,·,·
c1cnc(N2CC[N+]3(CCCC3)CC2)nc1,-1.3,6.9,-0.4,-0.477,-5*,6.0,163*,226
Cc1ccc2nc(NC3=NCN(CCN4CCOCC4)CN3)nc(C)c2c1,8.3,-18.6,-0.5,0.765,-2.61*,-3.8,317*,233
SMILES,RORa activator,S1P1 ag pot,S1P3 agonist,M1 ag,M1 antag,SF-1 act,M1 antag conf,mGluR4 antag
COc1ccc(NC(=O)c2ccc(Cl)c(S(=O)(=O)N3CCc4ccccc4C3)c2)cn1,-7.0,-9.9,-0.3,0.241,-1.46*,5.4,681,210
Cc1ccc2c(CC(=O)Nc3nc(C)cs3)coc2c1,-4.7,·,·,-1.18,-0.665,12.4,·,·
CC(=O)Nc1ccc(OCC=C(Cl)Cl)cc1,-2.7,-5.4,-1.0,0.494,-0.611,0.4,·,·
Cn1c(C(=O)NCCN2CCOCC2)cc2c(=O)n(C)c3ccccc3c21,-15.2,-12.4,-0.8,0.0953,0.397,-7.5,·,·
O=C1CCCCCN1CP(=O)(O)CN1CCOCC1,3.2,-3.5,0.1,-1.51,0.597,18.1,·,·
Cc1ccc(N(CC(=O)O)S(C)(=O)=O)cc1Cl,-9.9,·,-1.2,-0.525,-0.0851,-8.1,·,·
Cn1c(=O)c2c(nc(OCc3cccnc3)n2Cc2c(F)cccc2Cl)n(C)c1=O,-18.3,1.4,-0.1,0.736,-1.15*,-9.4,509*,248
O=C(Nc1cnc2ccccc2c1)N1CCOCC1,26.0,-13.6,0.1,-0.466,0.278,33.1,·,·
COc1ccc(-c2noc(-c3cc(C)cc(C)c3)n2)cc1OC,-22.2,105.6*,0.1,-1.36,-3.05*,7.0,468*,231
COC(=O)c1[nH]c2cccc(OC)c2c1NC(=O)CCN1CC(C)CC(C)C1 (stereo not given),13.4,9.4,-1.0,0.589,-3.35*,3.1,584,266
Cn1c(=O)c2ncn(CC(=O)Nc3ccc4oc(-c5cccc6ccccc56)nc4c3)c2n(C)c1=O,-6.1,-6.5,-1.0,0.269,0.524,10.2,·,·
CCCCNC(=O)Nc1c(C(=O)OCC)[nH]c2ccccc12,-0.7,-3.0,-1.0,0.578,0.352,-3.1,·,·
Cc1ccc(SCCCCN2C(=O)NC(C)(C)C2=O)cc1,11.4,·,-1.0,0.757,-2.06*,12.6,480,194
O=C(CN1CCCc2ccccc21)NC(=O)NCc1ccco1,3.9,-6.8,-0.3,0.0332,-0.0319,8.1,·,·
CC1(C)CC(c2csc(N)n2)CCO1 (stereo not given),-13.1,-29.5,0.7,-0.919,-0.718,-9.7,·,·
CN1CCN(C2=C(Cl)C(=O)N(CCc3ccccc3)C2=O)CC1,3.0,·,·,-1.25,-5.67*,9.3,376*,244
CCc1nnc(NCC(=O)N2CCc3ccccc32)s1,13.2,5.2,0.8,0.592,-4.83*,22.6,605,254
